Assay results reported in ChEMBL document CHEMBL1157304, “Sesquiterpene lactones from Inula britannica and their cytotoxic and apoptotic effects on human cancer cell lines” (J Nat Prod, 2006).
pIC50: −log10 of the molar value.

Tests used:
HL-60 [1] = assay: Cytotoxicity against human HL60 cells after 24 hrs by trypan blue exclusion assay; format: functional, cell-based; settings: HL-60, 24 h
Outline: (§1)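 Cells grown at 37 °C, 5% CO2; RPMI for COLO 205, HT-29 and HL-60, DMEM/F12 for AGS, each with 10% heat-inactivated FBS, penicillin/streptomycin and 2 mM L-glutamine. Compounds in DMSO (vehicle control 0.01% DMSO) tested at 5–100 μM for 24 h. Cells diluted 1:1 with 0.5% trypan blue. Unstained cells counted by hemocytometer and expressed as % viable. Three samples per group, mean ± SE.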

AGS [2] = assay: Induction of apoptosis in human AGS cells at 25 uM after 24 hrs by FACS; format: functional
Outline: (§2)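 2 × 10^5 cells plated in 60 mm dishes and incubated 24 h, then treated for 24 h with compound in DMSO. Cells harvested, washed in PBS and fixed overnight in ice-cold ethanol at −20 °C. Pellets held 30 min at 37 °C in 0.5% Triton X-100/PBS with 0.5 μg/mL RNase. Propidium iodide (50 μg/mL) added, 30 min on ice. Sub-G1 fraction read by FACScan flow cytometry. n=3, mean ± SE.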

HT-29 [3] = assay: Induction of apoptosis in human HT29 cells at 10 uM after 24 hrs by FACS; format: functional; outline: as §2
HL-60 [4] = assay: Induction of apoptosis in human HL60 cells at 50 uM after 24 hrs by FACS; format: functional; outline: as §2
COLO 205 [5] = assay: Cytotoxicity against human COLO205 cells after 24 hrs by trypan blue exclusion assay; format: functional, cell-based; settings: COLO 205, 24 h; outline: as §1
AGS [6] = assay: Induction of apoptosis in human AGS cells at 100 uM after 24 hrs by FACS; format: functional; outline: as §2
AGS [7] = assay: Induction of apoptosis in human AGS cells at 10 uM after 24 hrs by FACS; format: functional; outline: as §2
HT-29 [8] = assay: Induction of apoptosis in human HT29 cells at 25 uM after 24 hrs by FACS; format: functional; outline: as §2
HL-60 [9] = assay: Induction of apoptosis in human HL60 cells at 100 uM after 24 hrs by FACS; format: functional; outline: as §2
HT-29 [10] = assay: Cytotoxicity against human HT29 cells after 24 hrs by trypan blue exclusion assay; format: functional, cell-based; settings: HT-29, 24 h; outline: as §1
HT-29 [11] = assay: Induction of apoptosis in human HT29 cells at 100 uM after 24 hrs by FACS; format: functional; outline: as §2
COLO 205 [12] = assay: Induction of apoptosis in human COLO205 cells at 10 uM after 24 hrs by FACS; format: functional; outline: as §2
HT-29 [13] = assay: Induction of apoptosis in human HT29 cells at 5 uM after 24 hrs by FACS; format: functional; outline: as §2
HL-60 [14] = assay: Induction of apoptosis in human HL60 cells at 5 uM after 24 hrs by FACS; format: functional; outline: as §2
COLO 205 [15] = assay: Induction of apoptosis in human COLO205 cells at 100 uM after 24 hrs by FACS; format: functional; outline: as §2
AGS [16] = assay: Cytotoxicity against human AGS cells after 24 hrs by trypan blue exclusion assay; format: functional, cell-based; outline: as §1
COLO 205 [17] = assay: Induction of apoptosis in human COLO205 cells at 25 uM after 24 hrs by FACS; format: functional; outline: as §2
HL-60 [18] = assay: Induction of apoptosis in human HL60 cells at 10 uM after 24 hrs by FACS; format: functional; outline: as §2
COLO 205 [19] = assay: Induction of apoptosis in human COLO205 cells at 5 uM after 24 hrs by FACS; format: functional; outline: as §2
AGS [20] = assay: Induction of apoptosis in human AGS cells at 5 uM after 24 hrs by FACS; format: functional; outline: as §2
HT-29 [21] = assay: Induction of apoptosis in human HT29 cells at 50 uM after 24 hrs by FACS; format: functional; outline: as §2
HL-60 [22] = assay: Induction of apoptosis in human HL60 cells at 25 uM after 24 hrs by FACS; format: functional; outline: as §2
AGS [23] = assay: Induction of apoptosis in human AGS cells at 50 uM after 24 hrs by FACS; format: functional; outline: as §2
COLO 205 [24] = assay: Induction of apoptosis in human COLO205 cells at 50 uM after 24 hrs by FACS; format: functional; outline: as §2

SMILES	pIC50 (HL-60 [1])	Activity (AGS [2])	Activity (HT-29 [3])	Activity (HL-60 [4])	pIC50 (COLO 205 [5])	Activity (AGS [6])	Activity (AGS [7])	Activity (HT-29 [8])	Activity (HL-60 [9])	pIC50 (HT-29 [10])	Activity (HT-29 [11])	Activity (COLO 205 [12])	Activity (HT-29 [13])	Activity (HL-60 [14])	Activity (COLO 205 [15])	pIC50 (AGS [16])	Activity (COLO 205 [17])	Activity (HL-60 [18])	Activity (COLO 205 [19])	Activity (AGS [20])	also measured
C=C1C(=O)O[C@@H]2CC(C)=C([C@@H](C)CCCOC(C)=O)[C@H](O)[C@H]12	< 4.00	14.666%	6.81%	5.69%	< 4.00	18.85%	17.28%	11.68%	22.19%	4.02	14.87%	11.32%	5.36%	4.05%	35.79%	< 4.00	16.48%	7.26%	13.44%	15.37%	Activity (HT-29 [21]): 9.26%; Activity (HL-60 [22]): 4.37%; Activity (AGS [23]): 14.84%; Activity (COLO 205 [24]): 16.59%
C=C1C(=O)O[C@@H]2CC(C)=C([C@@H](C)CCCO)[C@H](OC(=O)C(C)CC)[C@H]12 (some centres not stated)	4.33	17.76%	3.68%	28.6%	4.23	27.1%	11.38%	3.93%	27.05%	4.32	6.4%	5.86%	4.24%	6.41%	36.24%	4.50	15.2%	5.36%	5.33%	10.89%	Activity (HT-29 [21]): 5.16%; Activity (HL-60 [22]): 10.53%; Activity (AGS [23]): 28.48%; Activity (COLO 205 [24]): 27.21%
C=C1C(=O)O[C@@H]2CC(C)=C([C@@H](C)CCCOC(C)=O)[C@H](OC(C)=O)[C@H]12	4.45	11.29%	11.15%	27.02%	4.25	8.12%	5.79%	11.5%	22.24%	4.12	20.88%	8.69%	11.19%	6.14%	17.82%	4.18	26.95%	8.67%	6.94%	7.49%	Activity (HT-29 [21]): 13.08%; Activity (HL-60 [22]): 21.13%; Activity (AGS [23]): 10.79%; Activity (COLO 205 [24]): 15.44%
